{"source": "ChEMBL document CHEMBL1165943", "about": "“Design and synthesis of new anticancer pyrimidines with multiple-kinase inhibitory effect” (Bioorg Med Chem, 2010)", "key": {"UACC-62 [1]": {"tested_on": "UACC-62", "experiment": "Growth inhibition of human UACC62 cells after 48 hrs by sulforhodamine B assay", "assay_type": "functional, cell-based", "settings": "UACC-62, 48 h", "method_in_brief": "(§1)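 Cells grown in RPMI 1640 with 5% FBS and 2 mM L-glutamine, seeded at 5,000–40,000 cells/well according to doubling time. After 24 h, time-zero plates are TCA-fixed. Five concentrations (10-fold or ½log dilutions, DMSO stocks) are applied for 48 h at 37 °C, 5% CO₂. Cells are TCA-fixed, SRB-stained and read at 515 nm. IC₅₀ is taken from [(Ti−Tz)/(C−Tz)]×100 = 50.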"}, "SK-OV-3 [2]": {"tested_on": "SK-OV-3", "experiment": "Growth inhibition of human SKOV3 cells after 48 hrs by sulforhodamine B assay", "assay_type": "functional, cell-based", "settings": "SK-OV-3, 48 h", "method_in_brief": "as §1"}, "ACHN": {"tested_on": "ACHN", "experiment": "Growth inhibition of human ACHN cells after 48 hrs by sulforhodamine B assay", "assay_type": "functional, cell-based", "method_in_brief": "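Five-dose SRB assay. Cells in RPMI 1640 with 5% FBS and 2 mM L-glutamine were seeded at 5,000–40,000 cells/well, with a TCA-fixed time-zero plate (Tz) taken at 24 h. Compound stocks were in DMSO, serially diluted 10-fold or ½-log to five concentrations, and incubated 48 h at 37 °C. Plates were stained with SRB and read at 515 nm. IC₅₀ was taken where [(Ti−Tz)/(C−Tz)]×100 = 50.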"}, "T47D": {"tested_on": "T47D", "experiment": "Growth inhibition of human T47D cells after 48 hrs by sulforhodamine B assay", "assay_type": "functional, cell-based", "method_in_brief": "as §1"}, "KM12": {"tested_on": "KM12", "experiment": "Cytotoxicity against human KM12 cells assessed as cell growth at 0.001 uM after 48 hrs by sulforhodamine B assay", "assay_type": "functional", "settings": "KM12, 48 h, read-out: Activity"}, "SW-620": {"tested_on": "SW-620", "experiment": "Cytotoxicity against human SW620 cells assessed as cell growth at 0.001 uM after 48 hrs by sulforhodamine B assay", "assay_type": "functional", "settings": "SW-620, 48 h, read-out: Activity"}, "SK-OV-3 [3]": {"tested_on": "SK-OV-3", "experiment": "Cytotoxicity against human SKOV3 cells assessed as cell growth at 0.001 uM after 48 hrs by sulforhodamine B assay", "assay_type": "functional", "settings": "SK-OV-3, 48 h, read-out: Activity"}, "[4]": {"experiment": "Cytotoxicity against human Hs 578T cells assessed as cell growth at 0.001 uM after 48 hrs by sulforhodamine B assay", "assay_type": "functional", "settings": "read-out: Activity"}, "EKVX": {"tested_on": "EKVX", "experiment": "Cytotoxicity against human EKVX cells assessed as cell growth at 100 nM after 48 hrs by sulforhodamine B assay", "assay_type": "functional", "settings": "read-out: Activity"}, "NCI-H322M": {"tested_on": "NCI-H322M", "experiment": "Cytotoxicity against human NCI-H322M cells assessed as cell growth at 100 nM after 48 hrs by sulforhodamine B assay", "assay_type": "functional", "settings": "read-out: Activity"}, "SF-539": {"tested_on": "SF-539", "experiment": "Cytotoxicity against human SF539 cells assessed as cell growth at 100 nM after 48 hrs by sulforhodamine B assay", "assay_type": "functional", "settings": "SF-539, 48 h, read-out: Activity"}, "MDA-MB-435": {"tested_on": "MDA-MB-435", "experiment": "Cytotoxicity against human MDA-MB-435 cells assessed as cell growth at 100 nM after 48 hrs by sulforhodamine B assay", "assay_type": "functional", "settings": "MDA-MB-435, 48 h, read-out: Activity"}, "UACC-62 [5]": {"tested_on": "UACC-62", "experiment": "Cytotoxicity against human UACC62 cells assessed as cell growth at 100 nM after 48 hrs by sulforhodamine B assay", "assay_type": "functional", "settings": "UACC-62, 48 h, read-out: Activity"}, "OVCAR-5": {"tested_on": "OVCAR-5", "experiment": "Cytotoxicity against human OVCAR5 cells assessed as cell growth at 100 nM after 48 hrs by sulforhodamine B assay", "assay_type": "functional", "settings": "OVCAR-5, 48 h, read-out: Activity"}, "A549": {"tested_on": "A549", "experiment": "Cytotoxicity against human A549 cells assessed as cell growth at 0.01 uM after 48 hrs by sulforhodamine B assay", "assay_type": "functional", "settings": "A549, 48 h, read-out: Activity", "method_in_brief": "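Cells grown in RPMI 1640 with 5% FBS and 2 mM L-glutamine, seeded at 5,000–40,000 cells/well by doubling time. Time-zero plates TCA-fixed after 24 h. Five concentrations (10-fold or half-log dilutions from DMSO stock) added; 48 h at 37 °C, 5% CO2. Cold TCA fixation (final 10%, 60 min, 4 °C), 0.4% SRB stain, dye solubilized in 10 mM trizma base, A515.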"}, "U-251": {"tested_on": "U-251", "experiment": "Cytotoxicity against human U251 cells assessed as cell growth at 10 uM after 48 hrs by sulforhodamine B assay", "assay_type": "functional", "settings": "U-251, 48 h, read-out: Activity"}, "M14": {"tested_on": "M14", "experiment": "Cytotoxicity against human M14 cells assessed as cell growth at 0.01 uM after 48 hrs by sulforhodamine B assay", "assay_type": "functional", "settings": "M14, 48 h, read-out: Activity"}, "UO-31 [6]": {"tested_on": "UO-31", "experiment": "Cytotoxicity against human UO31 cells assessed as cell growth at 100 nM after 48 hrs by sulforhodamine B assay", "assay_type": "functional", "settings": "UO-31, 48 h, read-out: Activity"}, "SK-MEL-2": {"tested_on": "SK-MEL-2", "experiment": "Cytotoxicity against human SK-MEL-2 cells assessed as cell growth at 10 uM after 48 hrs by sulforhodamine B assay", "assay_type": "functional", "settings": "SK-MEL-2, 48 h, read-out: Activity"}, "UO-31 [7]": {"tested_on": "UO-31", "experiment": "Cytotoxicity against human UO31 cells assessed as cell growth at 10 uM after 48 hrs by sulforhodamine B assay", "assay_type": "functional", "settings": "UO-31, 48 h, read-out: Activity"}, "DU-145 [8]": {"tested_on": "DU-145", "experiment": "Cytotoxicity against human DU145 cells assessed as cell growth at 10 uM after 48 hrs by sulforhodamine B assay", "assay_type": "functional", "settings": "DU-145, 48 h, read-out: Activity"}, "[9]": {"experiment": "Cytotoxicity against human Hs 578T cells assessed as cell growth at 10 uM after 48 hrs by sulforhodamine B assay", "assay_type": "functional", "settings": "read-out: Activity"}, "UACC-257": {"tested_on": "UACC-257", "experiment": "Cytotoxicity against human UACC257 cells assessed as cell growth at 0.01 uM after 48 hrs by sulforhodamine B assay", "assay_type": "functional", "settings": "UACC-257, 48 h, read-out: Activity"}, "MDA-MB-231 [10]": {"tested_on": "MDA-MB-231", "experiment": "Cytotoxicity against human MDA-MB-231 cells assessed as cell growth at 0.01 uM after 48 hrs by sulforhodamine B assay", "assay_type": "functional", "settings": "MDA-MB-231, 48 h, read-out: Activity"}, "HL-60(TB)": {"tested_on": "HL-60(TB)", "experiment": "Growth inhibition of human HL-60(TB) cells after 48 hrs by sulforhodamine B assay", "assay_type": "functional, cell-based", "settings": "HL-60, 48 h", "method_in_brief": "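HL-60(TB) suspension cells in RPMI 1640 with 5% FBS receive five 10-fold or ½log drug dilutions from DMSO stock for 48 h at 37 °C, 5% CO2. Settled cells are TCA-fixed, SRB-stained and read at 515 nm against a time-zero plate. […] is solved from [(Ti−Tz)/(C−Tz)]×100 = 50.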"}, "DU-145 [11]": {"tested_on": "DU-145", "experiment": "Cytotoxicity against human DU145 cells assessed as cell growth at 1 uM after 48 hrs by sulforhodamine B assay", "assay_type": "functional", "settings": "DU-145, 48 h, read-out: Activity"}, "MDA-MB-231 [12]": {"tested_on": "MDA-MB-231", "experiment": "Cytotoxicity against human MDA-MB-231 cells assessed as cell growth at 1 uM after 48 hrs by sulforhodamine B assay", "assay_type": "functional", "settings": "MDA-MB-231, 48 h, read-out: Activity"}, "K562": {"tested_on": "K562", "experiment": "Cytotoxicity against human K562 cells assessed as cell growth at 10 uM after 48 hrs by sulforhodamine B assay", "assay_type": "functional", "settings": "K562, 48 h, read-out: Activity"}}, "data": [{"smiles": "CC(=O)Nc1cccc(-c2ccc(-c3ccnc(NC(=O)Nc4cc(C(F)(F)F)cc(C(F)(F)F)c4)n3)cn2)c1.Cl", "values": [{"measurement": "GI50", "setting": "UACC-62 [1]", "result": 2.86, "unit": "µM"}, {"measurement": "IC50", "setting": "UACC-62 [1]", "result": 2.86, "unit": "µM"}, {"measurement": "LC50 (concentration causing 50% net cell kill)", "setting": "UACC-62 [1]", "result": 35.7, "unit": "µM"}, {"measurement": "TGI", "setting": "UACC-62 [1]", "result": 12.7, "unit": "µM"}, {"measurement": "GI50", "setting": "SK-OV-3 [2]", "result": 13.1, "unit": "µM"}, {"measurement": "IC50", "setting": "SK-OV-3 [2]", "result": 13.1, "unit": "µM"}, {"measurement": "LC50 (concentration giving 50% net cell kill)", "setting": "SK-OV-3 [2]", "result": 78.8, "unit": "µM"}, {"measurement": "TGI", "setting": "SK-OV-3 [2]", "result": 32.2, "unit": "µM"}, {"measurement": "GI50", "setting": "ACHN", "result": 3.83, "unit": "µM"}, {"measurement": "IC50", "setting": "ACHN", "result": 3.83, "unit": "µM"}, {"measurement": "LC50 (50% lethal concentration)", "setting": "ACHN", "result": 47.1, "unit": "µM"}, {"measurement": "TGI", "setting": "ACHN", "result": 15.5, "unit": "µM"}, {"measurement": "GI50", "setting": "T47D", "result": 0.619, "unit": "µM"}, {"measurement": "IC50", "setting": "T47D", "result": 0.619, "unit": "µM"}, {"measurement": "LC50 (lethal concentration, 50% net cell kill)", "setting": "T47D", "result": "> 100", "unit": "µM"}, {"measurement": "TGI", "setting": "T47D", "result": 8.43, "unit": "µM"}, {"measurement": "growth at 0.001 µM", "setting": "KM12", "result": 99, "unit": "%"}, {"measurement": "growth at 0.001 µM", "setting": "SW-620", "result": 95, "unit": "%"}, {"measurement": "growth at 0.001 µM", "setting": "SK-OV-3 [3]", "result": 103, "unit": "%"}, {"measurement": "growth at 0.001 µM", "setting": "[4]", "result": 90, "unit": "%"}, {"measurement": "growth at 0.1 µM", "setting": "EKVX", "result": 63, "unit": "%"}, {"measurement": "growth at 0.1 µM", "setting": "NCI-H322M", "result": 69, "unit": "%"}, {"measurement": "growth at 0.1 µM", "setting": "SF-539", "result": 86, "unit": "%"}, {"measurement": "growth at 0.1 µM", "setting": "MDA-MB-435", "result": 89, "unit": "%"}, {"measurement": "growth at 0.1 µM", "setting": "UACC-62 [5]", "result": 82, "unit": "%"}, {"measurement": "growth at 0.1 µM", "setting": "OVCAR-5", "result": 97, "unit": "%"}, {"measurement": "growth at 0.01 µM", "setting": "A549", "result": 67, "unit": "%"}, {"measurement": "growth at 10 µM", "setting": "U-251", "result": -96, "unit": "%"}, {"measurement": "growth at 0.01 µM", "setting": "M14", "result": 92, "unit": "%"}, {"measurement": "growth at 0.1 µM", "setting": "UO-31 [6]", "result": 70, "unit": "%"}, {"measurement": "growth at 10 µM", "setting": "SK-MEL-2", "result": -83, "unit": "%"}, {"measurement": "growth at 10 µM", "setting": "UO-31 [7]", "result": -75, "unit": "%"}, {"measurement": "growth at 10 µM", "setting": "DU-145 [8]", "result": -93, "unit": "%"}, {"measurement": "growth at 10 µM", "setting": "[9]", "result": 18, "unit": "%"}, {"measurement": "growth at 0.01 µM", "setting": "UACC-257", "result": 96, "unit": "%"}, {"measurement": "growth at 0.01 µM", "setting": "MDA-MB-231 [10]", "result": 93, "unit": "%"}, {"measurement": "GI50", "setting": "HL-60(TB)", "result": 3.78, "unit": "µM"}, {"measurement": "IC50", "setting": "HL-60(TB)", "result": 3.78, "unit": "µM"}, {"measurement": "TGI", "setting": "HL-60(TB)", "result": 96.1, "unit": "µM"}, {"measurement": "CC50", "setting": "HL-60(TB); read-out: LC50 (the source's name)", "result": "> 100", "unit": "µM"}, {"measurement": "growth at 1 µM", "setting": "DU-145 [11]", "result": 38, "unit": "%"}, {"measurement": "growth at 1 µM", "setting": "MDA-MB-231 [12]", "result": 30, "unit": "%"}, {"measurement": "growth at 10 µM", "setting": "K562", "result": 19, "unit": "%"}]}]}
